Results taken from ChEMBL document CHEMBL1208778, “Synthesis and anti-cancer activity of chalcone linked imidazolones” (2010).
Values belong to the compound of their own block, whether it stands above or below them. The source made the active and inactive calls. The calls are words filed in the database; no cut-off is given here.

How the values were obtained:
Type in all cases: functional
[1] = Growth inhibition of human RPMI8266 cells
Outline: (§1)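 Five-dose testing was run within the NCI (Bethesda) in vitro Anticancer Screen Program on a panel of 53 human tumour cell lines from nine cancer types. Growth inhibition is reported as GI50.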

K562 = test: Growth inhibition of human K562 cells; outline: as §1
A549 = test: Growth inhibition of human A549 cells; outline: as §1
EKVX = test: Growth inhibition of human EKVX cells; outline: as §1
HOP-62 = test: Growth inhibition of human HOP62 cells; outline: as §1
HOP-92 = test: Growth inhibition of human HOP92 cells; outline: as §1
NCI-H226 = test: Growth inhibition of human NCI-H226 cells; outline: as §1
NCI-H23 = test: Growth inhibition of human NCI-H23 cells; outline: as §1
NCI-H322M = test: Growth inhibition of human NCI-H322M cells; outline: as §1
NCI-H460 = test: Growth inhibition of human NCI-H460 cells; outline: as §1
NCI-H522 = test: Growth inhibition of human NCI-H522 cells; outline: as §1
COLO 205 = test: Growth inhibition of human COLO205 cells; outline: as §1
HCC 2998 = test: Growth inhibition of human HCC2998 cells; outline: as §1
HCT-116 = test: Growth inhibition of human HCT116 cells; outline: as §1
HCT-15 = test: Growth inhibition of human HCT15 cells; outline: as §1
HT-29 = test: Growth inhibition of human HT-29 cells; outline: as §1
KM12 = test: Growth inhibition of human KM12 cells; outline: as §1
SW-620 = test: Growth inhibition of human SW620 cells
Outline: (§2)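 Compounds that passed a preliminary screen were tested at five doses in the NCI (Bethesda) in vitro Anticancer Screen Program against a 53-line human tumour panel spanning leukemia, lung, colon, CNS, melanoma, ovarian, renal, prostate and breast. Growth inhibition is reported as GI50.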

SF-268 = test: Growth inhibition of human SF268 cells; outline: as §1
SF-295 = test: Growth inhibition of human SF295 cells; outline: as §1
SF-539 = test: Growth inhibition of human SF539 cells; outline: as §1
SNB-19 = test: Growth inhibition of human SNB19 cells; outline: as §2
SNB-75 = test: Growth inhibition of human SNB75 cells; outline: as §2
U-251 = test: Growth inhibition of human U251 cells; outline: as §2
A498 = test: Growth inhibition of human A498 cells; outline: as §1
786-0 = test: Growth inhibition of human 786-0 cells; outline: as §1
ACHN = test: Growth inhibition of human ACHN cells; outline: as §1
CAKI-1 = test: Growth inhibition of human Caki1 cells; outline: as §1
RXF 393 = test: Growth inhibition of human RXF393 cells; outline: as §1
SN12C = test: Growth inhibition of human SN12C cells; outline: as §2
TK-10 = test: Growth inhibition of human TK10 cells; outline: as §2
UO-31 = test: Growth inhibition of human UO31 cells; outline: as §2
PC-3 = test: Growth inhibition of human PC3 cells; outline: as §1
OVCAR-3 = test: Growth inhibition of human OVCAR-3 cells; outline: as §1
OVCAR-4 = test: Growth inhibition of human OVCAR4 cells; outline: as §1
OVCAR-5 = test: Growth inhibition of human OVCAR5 cells; outline: as §1
OVCAR-8 = test: Growth inhibition of human OVCAR8 cells; outline: as §1
NCI/ADR-RES = test: Growth inhibition of human NCI/ADR-RES cells; outline: as §1
SK-OV-3 = test: Growth inhibition of human SKOV3 cells; outline: as §2
MCF7 [2] = test: Growth inhibition of human MCF7 cells; outline: as §1
MDA-MB-231 = test: Growth inhibition of human MDA-MB-231 cells; outline: as §1
[3] = Growth inhibition of human Hs 578T cells; outline: as §1
BT-549 = test: Growth inhibition of human BT549 cells; outline: as §1
T47D = test: Growth inhibition of human T47D cells; outline: as §2
LOX IMVI = test: Growth inhibition of human LOXIMVI cells; outline: as §1
Malme-3M = test: Growth inhibition of human MALME-3M cells; outline: as §1
M14 = test: Growth inhibition of human M14 cells; outline: as §1
MDA-MB-435 = test: Growth inhibition of human MDA-MB-435 cells; outline: as §1
SK-MEL-2 = test: Growth inhibition of human SK-MEL-2 cells; outline: as §1
SK-MEL-28 = test: Growth inhibition of human SK-MEL-28 cells; outline: as §1
SK-MEL-5 = test: Growth inhibition of human SK-MEL-5 cells; outline: as §1
UACC-257 = test: Growth inhibition of human UACC257 cells; outline: as §2
UACC-62 = test: Growth inhibition of human UACC62 cells; outline: as §2
MCF7 [4] = test: Cell cycle arrest in human MCF7 cells assessed as accumulation at G0 phase at 10 uM after 24 hrs by FACS analysis
Outline: (§3)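 MCF-7 breast carcinoma cells were exposed to 10 µM test compound for 24 h, with DMSO as the vehicle control. Cell-cycle distribution was read by FACS as the percentage of cells in G0, G1, S and G2/M.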

MCF7 [5] = test: Cell cycle arrest in human MCF7 cells assessed as accumulation at G1 phase at 10 uM after 24 hrs by FACS analysis; outline: as §3
MCF7 [6] = test: Cell cycle arrest in human MCF7 cells assessed as accumulation at S phase at 10 uM after 24 hrs by FACS analysis; outline: as §3
MCF7 [7] = test: Cell cycle arrest in human MCF7 cells assessed as accumulation at G2/M phase at 10 uM after 24 hrs by FACS analysis; outline: as §3
MCF7 [8] = test: Cell cycle arrest in human MCF7 cells assessed as accumulation at G0 phase at 30 uM after 24 hrs by FACS analysis
Outline: (§4)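 MCF-7 cells were treated at 30 µM for 24 h alongside a DMSO control. Fractions in G0, G1, S and G2/M phases were measured by FACS, and values are means of three experiments.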

MCF7 [9] = test: Cell cycle arrest in human MCF7 cells assessed as accumulation at G1 phase at 30 uM after 24 hrs by FACS analysis; outline: as §4
MCF7 [10] = test: Cell cycle arrest in human MCF7 cells assessed as accumulation at S phase at 30 uM after 24 hrs by FACS analysis; outline: as §4
MCF7 [11] = test: Cell cycle arrest in human MCF7 cells assessed as accumulation at G2/M phase at 30 uM after 24 hrs by FACS analysis; outline: as §4

GI50 (K562): 3.69 µM
GI50 (A549): inactive
GI50 (NCI-H226): inactive
GI50 (NCI-H23): 3.56 µM
GI50 (NCI-H322M): 12.9 µM
GI50 (NCI-H460): 3.74 µM
GI50 (NCI-H522): 4.1 µM
GI50 (COLO 205): 7.38 µM
GI50 (HCC 2998): 2.46 µM
GI50 (HCT-116): 1.39 µM
GI50 (HCT-15): 3.85 µM
GI50 (HT-29): 2 µM
GI50 (SW-620): 1.75 µM
GI50 (U-251): 2.12 µM
GI50 (786-0): 2.14 µM
GI50 (ACHN): 7.17 µM
GI50 (PC-3): inactive
GI50 (OVCAR-3): 2.4 µM
GI50 (OVCAR-4): 11.4 µM
GI50 (OVCAR-5): 3.11 µM
GI50 (OVCAR-8): 3.85 µM
GI50 (SK-OV-3): 31.4 µM
GI50 (MCF7 [2]): 1.74 µM
GI50 (MDA-MB-231): 13.8 µM
GI50 (BT-549): 12.3 µM
GI50 (T47D): 6.65 µM
GI50 (MDA-MB-435): 3.63 µM
GI50 (SK-MEL-2): 3.44 µM
GI50 (SK-MEL-28): 10.9 µM
GI50 (SK-MEL-5): 8.7 µM
Structure (SMILES): COc1cc(/C=C/C(=O)c2cccc(-n3cc(-c4ccc(Cl)cc4)[nH]c3=O)c2)cc(OC)c1OC
GI50 [1]: 3.92 µM
GI50 (EKVX): inactive
GI50 (HOP-62): inactive
GI50 (HOP-92): inactive
GI50 (KM12): 5.45 µM
GI50 (SF-268): 5.07 µM
GI50 (SF-295): 24.3 µM
GI50 (SF-539): 3.49 µM
GI50 (SNB-19): 16.1 µM
GI50 (SNB-75): inactive
GI50 (A498): 30.2 µM
GI50 (CAKI-1): inactive
GI50 (RXF 393): 3.22 µM
GI50 (SN12C): 5.14 µM
GI50 (TK-10): 6.46 µM
GI50 (UO-31): 7.03 µM
GI50 (NCI/ADR-RES): 2.36 µM
GI50 [3]: 5.96 µM
GI50 (LOX IMVI): 1.72 µM
GI50 (Malme-3M): 18.1 µM
GI50 (M14): 4.36 µM
GI50 (UACC-257): 17.4 µM
GI50 (UACC-62): 8.88 µM
Activity (MCF7 [4]): 4.49%
Activity (MCF7 [5]): 67.68%
Activity (MCF7 [6]): 13.91%
Activity (MCF7 [7]): 13.92%
Activity (MCF7 [8]): 12%
Activity (MCF7 [9]): 44%
Activity (MCF7 [10]): 17%
Activity (MCF7 [11]): 27%

GI50 (K562): 0.5 µM
GI50 (A549): 4.03 µM
GI50 (NCI-H226): 14.6 µM
GI50 (NCI-H23): 1.43 µM
GI50 (NCI-H322M): 2.02 µM
GI50 (NCI-H460): 1.4 µM
GI50 (NCI-H522): 0.95 µM
GI50 (COLO 205): 1.51 µM
GI50 (HCC 2998): 1.26 µM
GI50 (HCT-116): 0.33 µM
GI50 (HCT-15): 1.13 µM
GI50 (HT-29): 0.66 µM
GI50 (SW-620): 0.39 µM
GI50 (U-251): 0.63 µM
GI50 (786-0): 1.38 µM
GI50 (ACHN): 1.6 µM
GI50 (PC-3): 3.26 µM
GI50 (OVCAR-3): 1.23 µM
GI50 (OVCAR-4): 1.88 µM
GI50 (OVCAR-5): 1.88 µM
GI50 (OVCAR-8): 1.62 µM
GI50 (SK-OV-3): 3.27 µM
GI50 (MCF7 [2]): 0.31 µM
GI50 (MDA-MB-231): 2.17 µM
GI50 (BT-549): 1.93 µM
GI50 (T47D): 2.19 µM
GI50 (MDA-MB-435): 1.2 µM
GI50 (SK-MEL-2): 2.06 µM
GI50 (SK-MEL-28): 1.74 µM
GI50 (SK-MEL-5): 1.4 µM
Structure (SMILES): COc1cc(/C=C/C(=O)c2cccc(-n3cc(-c4ccccc4)[nH]c3=O)c2)cc(OC)c1OC
GI50 [1]: 0.62 µM
GI50 (EKVX): 2.3 µM
GI50 (HOP-62): 4.12 µM
GI50 (HOP-92): 10.8 µM
GI50 (KM12): 1.37 µM
GI50 (SF-268): 1.92 µM
GI50 (SF-295): 1.9 µM
GI50 (SF-539): 1.68 µM
GI50 (SNB-19): 2.35 µM
GI50 (SNB-75): 4.47 µM
GI50 (A498): 2.65 µM
GI50 (CAKI-1): 1.75 µM
GI50 (RXF 393): 1.71 µM
GI50 (SN12C): 2.09 µM
GI50 (TK-10): 3.02 µM
GI50 (UO-31): 1.51 µM
GI50 (NCI/ADR-RES): 1.1 µM
GI50 [3]: 3.41 µM
GI50 (LOX IMVI): 0.48 µM
GI50 (Malme-3M): 1.31 µM
GI50 (M14): 1.35 µM
GI50 (UACC-257): 1.52 µM
GI50 (UACC-62): 1.52 µM
Activity (MCF7 [4]): 8.19%
Activity (MCF7 [5]): 54.85%
Activity (MCF7 [6]): 17.5%
Activity (MCF7 [7]): 19.46%
Activity (MCF7 [8]): 52.34%
Activity (MCF7 [9]): 39.08%
Activity (MCF7 [10]): 5.6%
Activity (MCF7 [11]): 3.02%
